Experimental data: ChEMBL document CHEMBL3779801, “Discovery of the Selective CYP17A1 Lyase Inhibitor BMS-351 for the Treatment of Prostate Cancer” (ACS Med Chem Lett, 2016)

Tests used:
[1] = Clearance in cynomolgus monkey plasma at 2 mg/kg, iv by LC-MS/MS analysis; format: ADME, organism-based, Macaca fascicularis
Method in brief: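 Cynomolgus monkeys were dosed intravenously. Plasma parameters are given as mean ± standard deviation.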

[2] = Intrinsic permeability from basolateral to apical side in human Caco2 cells; format: ADME, cell-based; settings: Caco-2
[3] = Tmax in cynomolgus monkey plasma at 4 mg/kg, po after 0.25 to 45 hrs by LC-MS/MS analysis; format: ADME, organism-based, Macaca fascicularis
Method in brief: (§1)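 Cynomolgus monkeys were dosed orally from a solution formulation. Plasma parameters are given as mean ± standard deviation.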

[4] = Cmax in cynomolgus monkey plasma at 4 mg/kg, po after 0.25 to 45 hrs by LC-MS/MS analysis; format: ADME, organism-based, Macaca fascicularis; design: dose 4 mg/kg, route oral; method in brief: as §1
[5] = biological target: T1, Cytochrome P450 11B1, mitochondrial (Homo sapiens, UniProt P15538); assay: Inhibition of CYP11B1 in human H295R cells using deoxycorticosterone as substrate incubated for 48 hrs by LC-MS method; format: ADME, cell-based
T1 sequence (P15538 whole entry): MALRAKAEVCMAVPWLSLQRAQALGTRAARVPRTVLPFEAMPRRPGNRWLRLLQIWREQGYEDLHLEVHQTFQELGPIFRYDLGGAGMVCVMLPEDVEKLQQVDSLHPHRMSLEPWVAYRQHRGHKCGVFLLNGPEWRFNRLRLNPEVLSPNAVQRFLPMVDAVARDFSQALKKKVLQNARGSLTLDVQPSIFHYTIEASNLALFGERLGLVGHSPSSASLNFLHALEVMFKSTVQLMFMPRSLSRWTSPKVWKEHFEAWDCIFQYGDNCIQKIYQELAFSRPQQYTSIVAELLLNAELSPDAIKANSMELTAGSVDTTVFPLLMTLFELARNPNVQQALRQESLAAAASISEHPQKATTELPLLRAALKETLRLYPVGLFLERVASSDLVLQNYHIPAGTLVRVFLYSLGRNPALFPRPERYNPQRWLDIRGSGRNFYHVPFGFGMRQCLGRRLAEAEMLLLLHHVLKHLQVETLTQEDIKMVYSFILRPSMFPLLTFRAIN

[6] = Metabolic stability in mouse liver microsomes assessed as parent compound remaining at 0.5 uM incubated for 10 mins; format: ADME; settings: read-out: Stability
Method in brief: (§2)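 Compound at 0.5 μM was incubated with human, mouse or cynomolgus liver microsomes for 10 min.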

[7] = Inhibition of cynomolgus monkey CYP11B1 using hydroxy progesterone as substrate incubated for 120 mins by LC-MS method; design: species or system Macaca fascicularis
[8] = test system: Cynomolgus monkey; assay: Effect on progesterone level in one day castrated cynomolgus monkey assessed as baseline level at 1.5 mg/kg, po bid for 24 hrs by radiometric immunoassay; format: ADME, organism-based, Macaca fascicularis; settings: in vivo
[9] = biological target: T2, Steroid 17-alpha-hydroxylase/17,20 lyase (Homo sapiens, UniProt P05093); assay: Inhibition of human CYP17A1 expressed in HEK293 cell microsomes using [3H]-pregnenolone as substrate incubated for 45 mins by scintillation proximity assay in presence of NADPH
T2 sequence (P05093 whole entry): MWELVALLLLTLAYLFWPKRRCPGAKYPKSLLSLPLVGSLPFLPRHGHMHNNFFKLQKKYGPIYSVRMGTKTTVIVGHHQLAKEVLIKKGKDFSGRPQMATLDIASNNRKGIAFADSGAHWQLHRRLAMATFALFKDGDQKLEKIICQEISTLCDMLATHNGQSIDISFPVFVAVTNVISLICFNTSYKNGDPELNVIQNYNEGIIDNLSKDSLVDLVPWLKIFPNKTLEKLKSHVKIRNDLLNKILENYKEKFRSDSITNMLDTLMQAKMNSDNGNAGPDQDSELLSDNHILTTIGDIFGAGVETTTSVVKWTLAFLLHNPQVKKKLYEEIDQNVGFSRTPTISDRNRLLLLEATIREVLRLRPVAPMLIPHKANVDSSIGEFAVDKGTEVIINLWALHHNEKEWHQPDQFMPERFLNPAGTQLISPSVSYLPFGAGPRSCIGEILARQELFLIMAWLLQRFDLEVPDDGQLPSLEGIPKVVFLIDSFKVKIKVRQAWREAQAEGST

[10] = test system: Cynomolgus monkey; assay: Free plasma concentration in cynomolgus monkey plasma at 1 mg/kg, po by LC-MS/MS analysis; format: ADME, organism-based, Macaca fascicularis; settings: in vivo
[11] = Intrinsic permeability from apical to basolateral side in human Caco2 cells; format: ADME, cell-based; settings: Caco-2
[12] = biological target: T3, Cytochrome P450 1A2 (Homo sapiens, UniProt P05177); assay: Inhibition of CYP1A2 (unknown origin); format: ADME
T3 sequence (P05177 whole entry): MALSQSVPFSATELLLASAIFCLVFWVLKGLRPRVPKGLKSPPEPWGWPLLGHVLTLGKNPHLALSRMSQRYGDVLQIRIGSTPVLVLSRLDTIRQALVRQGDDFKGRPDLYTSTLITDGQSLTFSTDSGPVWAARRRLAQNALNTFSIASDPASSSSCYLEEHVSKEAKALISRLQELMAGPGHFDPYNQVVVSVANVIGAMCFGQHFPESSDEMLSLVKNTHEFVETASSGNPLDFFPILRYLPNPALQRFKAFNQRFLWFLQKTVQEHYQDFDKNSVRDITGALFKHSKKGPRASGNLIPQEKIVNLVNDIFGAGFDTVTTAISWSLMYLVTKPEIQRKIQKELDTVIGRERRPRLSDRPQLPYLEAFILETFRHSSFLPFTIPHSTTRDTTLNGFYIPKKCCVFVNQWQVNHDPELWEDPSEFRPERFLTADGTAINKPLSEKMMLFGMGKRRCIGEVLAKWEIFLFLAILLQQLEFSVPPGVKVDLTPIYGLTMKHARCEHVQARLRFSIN

[13] = test system: Cynomolgus monkey; assay: Ratio of Cmax to Cmean in cynomolgus monkey plasma at 4 mg/kg, po after 0.25 to 45 hrs by LC-MS/MS analysis; format: ADME, organism-based, Macaca fascicularis; settings: in vivo
[14] = Metabolic stability in cynomolgus monkey liver microsomes assessed as parent compound remaining at 0.5 uM incubated for 10 mins; format: ADME, Macaca fascicularis; settings: read-out: Stability; method in brief: as §2
[15] = biological target: T4, Steroid 21-hydroxylase (Homo sapiens, UniProt P08686); assay: Inhibition of CYP21A2 in human H295R cells using hydroxy progesterone as substrate incubated for 120 mins by LC-MS method; format: ADME, cell-based
T4 sequence (P08686 whole entry): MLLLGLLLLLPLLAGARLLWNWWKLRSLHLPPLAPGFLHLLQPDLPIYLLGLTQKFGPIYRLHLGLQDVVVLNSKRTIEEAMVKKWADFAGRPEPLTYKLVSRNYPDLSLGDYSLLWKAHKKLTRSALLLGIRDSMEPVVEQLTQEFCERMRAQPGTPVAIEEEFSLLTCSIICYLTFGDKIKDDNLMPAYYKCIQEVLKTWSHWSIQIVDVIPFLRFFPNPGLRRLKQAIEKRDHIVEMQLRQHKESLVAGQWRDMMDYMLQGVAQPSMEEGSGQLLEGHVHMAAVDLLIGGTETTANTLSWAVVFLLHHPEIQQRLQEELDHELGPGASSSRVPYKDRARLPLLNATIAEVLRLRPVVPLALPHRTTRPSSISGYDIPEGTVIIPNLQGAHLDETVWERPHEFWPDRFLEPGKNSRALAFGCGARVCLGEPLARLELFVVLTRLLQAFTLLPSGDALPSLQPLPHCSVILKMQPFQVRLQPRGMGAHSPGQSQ

[16] = test system: Cynomolgus monkey; assay: Effect on cortisol level in one day castrated cynomolgus monkey assessed as baseline level at 1.5 mg/kg, po bid for 24 hrs by radiometric immunoassay; format: ADME, organism-based, Macaca fascicularis; settings: in vivo

Question: Which clearance [1] does the source give for `Cc1ccncc1-c1cccc2c1ncn2CC(F)(F)F` here?
Answer: 19 mL/min/kg

Question: And the Papp B→A [2]?
Answer: 30 ×10⁻⁶ cm/s

Question: What about the Tmax [3] of the same compound?
Answer: 1.3 h

Question: What about the Cmax [4] of the same compound?
Answer: 3000 nM

Question: What about the IC50 [5] of the same compound?
Answer: > 7.5 µM

Question: What about the remaining at 10 min, 0.5 µM [6] of the same compound?
Answer: 66%

Question: What about the IC50 [7] of the same compound?
Answer: > 7.5 µM

Question: What about the Activity [8] of the same compound?
Answer: Non-toxic

Question: And the IC50 [9]?
Answer: 0.019 µM

Question: And the “Cp(f)” value [10]?
Answer: 80 nM

Question: And the Papp A→B [11]?
Answer: 40 ×10⁻⁶ cm/s

Question: What about the IC50 [12] of the same compound?
Answer: 9 µM

Question: What about the Ratio [13] of the same compound?
Answer: 16

Question: And the remaining at 10 min, 0.5 µM [14]?
Answer: 83%

Question: And the IC50 [15]?
Answer: > 7.5 µM

Question: What about the Activity [16] of the same compound?
Answer: Non-toxic
